Experiment [1] relates to MDA-MB-231 cells. Description: Cell cycle analysis by flow cytometry. To be noted: for apoptotic sub-G1 DNA content / G0/G1 phase DNA content: 48 h at IC50 (DET 14 μM, DETD-35 3.8 μM, PTX 60 μM); for apoptotic sub-G1 DNA content: vehicle 1.3%; for G0/G1 phase DNA content: vehicle 51.5%; for cell-cycle arrest: treatment at IC50, time course. The format is cell-based, human. In a few lines:
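MDA-MB-231 cells, 5 × 10^4 per well in 6-well plates, held 24 h in DMEM with 0.5% FBS. Medium then switched to 10% FBS with test compounds for 48 h, or for indicated times. Adherent and floating cells pooled, PBS-washed and fixed in ice-cold 70% ethanol overnight at 4 °C. Stained with 20 μg/mL RNase, Triton X-100 and 20 μg/mL propidium iodide for 30 min, dark, room temperature. Phase fractions (sub-G1, G0/G1, S, G2/M) taken from flow cytometric DNA histograms; three independent experiments.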
(In general: Flow cytometry measures light scatter and fluorescence of single cells or particles in a stream.)

Experiment [2] relates to MDA-MB-231 cells. Description: Boyden chamber migration assay. The format is cell-based, human. As to conditions: 24 h, vs vehicle; for reduction of cell migration, low concentration: DET 2.5 μM, DETD-35 1.25 μM, PTX 2.5 μM. In a few lines: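 Boyden inserts, 6.5 mm diameter, no coating. 5 × 10^4 MDA-MB-231 cells per insert in DMEM with 0.1% FBS. The lower well held 10% FBS chemoattractant with 0.5% DMSO vehicle or test compounds at two concentrations. Incubation 24 h, 37 °C, 5% CO2. Non-migrated cells removed by swab; migrated cells fixed, DAPI-stained (1 μg/mL) and counted in three fields at 20× by fluorescence microscopy. Three independent experiments, mean ± SEM, one-way ANOVA.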

The test system of experiment [3] is MDA-MB-231 cells. The experiment is described as follows: Boyden chamber. The format is cell-based, human. As to conditions: 24 h, Matrigel. In a few lines:
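Filters (8 μm) pre-coated with Matrigel (30 μg per filter) and held 2 h at 37 °C. MDA-MB-231 cells were seeded in the upper chamber at 5 × 10^4 per insert in DMEM with 0.1% FBS. The lower well held 10% FBS chemoattractant plus 0.5% DMSO vehicle or test compounds, two concentrations each. Incubation 24 h, 37 °C, 5% CO2. Cells on the upper surface were scraped off; invaded cells fixed, DAPI-stained (1 μg/mL) and counted in three 20× fields. Three independent experiments, mean ± SEM, one-way ANOVA.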

Experiment [4] deals with MDA-MB-231 cells. The experiment is described as follows: Western blot analysis of protein markers. The format is cell-based, human. As to conditions: for PARP (full-length and cleaved) expression: 48-h treatment. In a few lines:
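Total cellular protein from treated MDA-MB-231 cells, quantified by Bradford assay. Resolved on 4%–20% gradient SDS-PAGE and immunoblotted for PARP (full-length and cleaved), PN-1, Slug, vimentin, VEGF, E-cadherin, Snail, ZO-1 and ZEB-1, with actin as loading control. HRP secondary antibodies and enhanced chemiluminescence on film. Bands quantified by densitometry and normalised to actin.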
(In general: In western blotting, separated proteins are transferred to a membrane and probed.)

Experiment [5] concerns MDA-MB-231 cells. The experiment is described as follows: Compound-drug combination assay. The format is cell-based, human. As to conditions: MTT, 24 h. In a few lines:
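MDA-MB-231 cells seeded at 1.5 × 10^3–5 × 10^3 per well in 96-well plates. Treated 24 h with each agent alone to derive IC40 by MTT. Then treated with the test compound (0–4 μM) combined with paclitaxel (0–100 nM) and read by MTT. Interaction assessed by classic isobologram and the Chou-Talalay method. Combination index plotted against fraction affected: CI <1 synergy, =1 additive, >1 antagonism.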

Experiment [6] has as its system MDA-MB-231 tumor cells in SCID mice. The experiment is described as follows: Lung metastatic animal model of TNBC. It is filed as in vivo, mouse. To be noted: post-treatment, 5 mg/kg i.p. every three days (21 doses), day 71. In a few lines: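 Seventy female SCID mice, 5 weeks old, randomised into 7 groups. MDA-MB-231 cells (1 × 10^6) injected i.v. on day 0. One group received 10 mg/kg every two days for three doses before cell injection. Tumor and sham controls received 5% DMSO. Mice killed on day 71; lung colonies counted, body weight and organ index recorded; one-way ANOVA.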

The test system of experiment [7] is lung tissues of MDA-MB-231 xenograft SCID mice. Description: Immunohistochemistry of lung tissues. The format is in vivo, mouse. As to conditions: lung tissue. In a few lines:
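Lungs from the metastasis model were fixed in 10% buffered formalin, paraffin-embedded and cut at 4 μm. Sections stained with H&E and immunostained with rabbit antibodies to VEGF, Ki-67, COX-2 and caspase 3. Staining levels quantified by image analysis and compared with sham and tumor control groups.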

The subject of experiment [8] is TS/A (ER+, HER2−) murine mammary cancer cell line. Description: MTT cell viability assay, TS/A cells. It is filed as cell-based. As to conditions: read-out: 50% inhibitory concentration (IC50), TS/A (mouse), Table 3, 24 h, breast. In a few lines: (§1)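 Normal or cancer cells seeded at 2 × 10^3–1 × 10^4 per well in 96-well plates and allowed to settle overnight. Exposed to test compounds for 24 h, with paclitaxel run in parallel as reference. Growth read by MTT, OD570. Viability (%) = treated OD570 / vehicle OD570 × 100, with 0.5% DMSO vehicle set as 100%. IC50 derived from viability data.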
In general terms: Tetrazolium dyes change colour on reduction, which living cells bring about.

The subject of experiment [9] is MDA-MB-231 (ER−, PR−, HER2−) cells. The experiment is described as follows: MTT cell viability assay, MDA-MB-231 cells. The format is cell-based, human. As to conditions: read-out: 50% inhibitory concentration (IC50), MDA-MB-231, Table 3, 24 h, breast. In a few lines:
as §1

The test system of another experiment is B16–F10 cells (skin). The experiment is described as follows: MTT cell viability assay, B16–F10 cells. It is filed as cell-based. To be noted: read-out: 50% inhibitory concentration (IC50), B16–F10 (mouse), 24 h. In a few lines: as §1
For experiment [10], the system named is brain cancer cell line U-87MG. The experiment is described as follows: MTT cell viability assay, U-87MG cells. As to conditions: read-out: 50% inhibitory concentration (IC50), U-87MG, 24 h. The format is cell-based. In a few lines: as §1
The test system of experiment [11] is lung cancer cell line PC6. Description: MTT cell viability assay, PC6 cells. It is filed as cell-based. As to conditions: read-out: 50% inhibitory concentration (IC50), PC6, 24 h. In a few lines: as §1
The next experiment deals with lymphoma line U937. The experiment is described as follows: MTT cell viability assay, U937 cells. The format is cell-based. As to conditions: read-out: 50% inhibitory concentration (IC50), U937, 24 h. In a few lines: as §1
Experiment [12] relates to neuroepithelioma line SK-N-MC. Description: MTT cell viability assay, SK-N-MC cells. The format is cell-based. As to conditions: read-out: 50% inhibitory concentration (IC50), SK-N-MC, 24 h. In a few lines:
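Cells (2 × 10^3–1 × 10^4 per well) seeded overnight in 96-well plates, then exposed to test compound for 24 h. Growth read by MTT colorimetric assay at OD570. Viability expressed as treated OD570 over vehicle (0.5% DMSO) OD570 × 100, with vehicle set to 100% viable. IC50 taken as the concentration giving 50% inhibition of viability.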

Experiment [13] has as its system kidney cancer cell line A498. The experiment is described as follows: MTT cell viability assay, A498 cells. The format is cell-based. To be noted: read-out: 50% inhibitory concentration (IC50), A498, 24 h. In a few lines:
as §1

The next experiment concerns PC3 cells (prostate). Description: MTT cell viability assay, PC3 cells. It is filed as cell-based. As to conditions: read-out: 50% inhibitory concentration (IC50), PC3, 24 h. In a few lines: as §1
In experiment [14] the test system is stomach cancer cell line KATO III. Description: MTT cell viability assay, KATO III cells. It is filed as cell-based. As to conditions: read-out: 50% inhibitory concentration (IC50), KATO III, 24 h. In a few lines:
as §1

The subject of experiment [15] is colon cancer cell line HCT-116. Description: MTT cell viability assay, HCT-116 cells. It is filed as cell-based. To be noted: read-out: 50% inhibitory concentration (IC50), HCT-116, 24 h. In a few lines: as §1
In experiment [16] the test system is uterus cancer cell line NES-SA. The experiment is described as follows: MTT cell viability assay, NES-SA cells. It is filed as cell-based. As to conditions: read-out: 50% inhibitory concentration (IC50), NES-SA, 24 h. In a few lines: as §1
Where [17] appears, read: DET 4 μM, DETD-35 2.5 μM, PTX 4 μM.

Consider `CC(=O)O[C@H]1C(=O)[C@@]2(C)[C@H]([C@H](OC(=O)c3ccccc3)[C@]3(O)C[C@H](OC(=O)[C@H](O)[C@@H](NC(=O)c4ccccc4)c4ccccc4)C(C)=C1C3(C)C)[C@]1(OC(C)=O)CO[C@@H]1C[C@@H]2O` [PTX, paclitaxel], for which, in the experiment on MDA-MB-231 cells [1], the “apoptotic sub-G1 DNA content” value worked out at 66.8%, the “G0/G1 phase DNA content” value was determined as 11.2% and the cell-cycle arrest entry is on record as “typical time-dependent G2/M arrest”. Moreover, the “reduction of cell migration, low concentration” value in the experiment on MDA-MB-231 cells [2] came out at 87%. In the experiment on MDA-MB-231 cells [2] (setting [17]), the “reduction of cell migration, high concentration” value is reported as 88%. In the experiment on MDA-MB-231 cells [3] (DET 2.5 μM, DETD-35 1.25 μM, PTX 2.5 μM), the “inhibition of cell invasion, low concentration” value is 85%. For the same compound, the “inhibition of cell invasion, high concentration” value in the experiment on MDA-MB-231 cells [3] (setting [17]) was 90%. Further, in the experiment on MDA-MB-231 cells [4], the “expressions of VEGF and protease nexin-1 (PN-1)” value is “downregulated”; the vimentin expression result was “time-dependently downregulated”; the “PARP (full-length and cleaved) expression” value is given as “reduced the expression of full-length PARP”. Further, in the experiment with MDA-MB-231 cells [5], the “IC40 on MDA-MB-231 cells” value was 23.8 nM. Also, in experiment [6], the “reduction of lung tumor foci” value came to 62%. The “expression of apoptotic marker caspase 3” value in [7] is “increased expression”.

In the case of `C=C(C)C(=O)O[C@H]1CC2=C[C@@H](C/C(C)=C/[C@H]3OC(=O)C(=C)[C@H]13)OC2=O` [compound 1, deoxyelephantopin, reference compound], the IC50 in [8] is 2600 nM; in [9], 14000 nM; in the experiment on B16–F10 cells (skin), 6000 nM; in experiment [10] it was 1000 nM; in experiment [11], 400 nM; with lymphoma line U937, 480 nM. The IC50 in experiment [12] was found to be 510 nM; in [13], 2820 nM; with PC3 cells (prostate), 12800 nM; in [14] it was 1470 nM; in experiment [15], 280 nM; in experiment [16], 900 nM. Besides, the “apoptotic sub-G1 DNA content” value in the experiment on MDA-MB-231 cells [1] amounted to 19.3%. In addition, the “G0/G1 phase DNA content” value in the experiment on MDA-MB-231 cells [1] was found to be 36.2%. Besides, the cell-cycle arrest result in the experiment on MDA-MB-231 cells [1] is listed as “did not show any cell-cycle arrest at specific stages”. Besides, the “reduction of cell migration, low concentration” value in the experiment on MDA-MB-231 cells [2] amounted to 16%. Also, the “expressions of VEGF and protease nexin-1 (PN-1)” value in the experiment with MDA-MB-231 cells [4] is on record as “downregulated”. Further, the vimentin expression entry in the experiment with MDA-MB-231 cells [4] is reported as “did not regulate”. In the experiment on MDA-MB-231 cells [4], the “PARP (full-length and cleaved) expression” value is listed as “induced significant cleavage in PARP”. In addition, the ZEB-1 expression level with MDA-MB-231 cells [4] (at 48 h) amounted to 49%.

Take Cinnamate [compound 28]: the IC50 was determined as 1800 nM in [8]; 4000 nM in experiment [9]; 3900 nM in the experiment on B16–F10 cells (skin); 350 nM in experiment [10]; 170 nM in experiment [11]; 180 nM in the experiment on lymphoma line U937. The IC50 came to 320 nM in [12]; 1110 nM in experiment [13]; 4500 nM in the experiment with PC3 cells (prostate); 420 nM in [14]; 110 nM in [15]; 420 nM in experiment [16].

Values taken from article PMC5152578 (Molecular oncology, 2016).
